A selection: hits, their analogues and other compounds. The true share with any hit is near 8.9%.
HSV replic up: increases HSV replication in cells. 220,000 tested, 0.005% active. AID 1956. maximum fold increase. HSV replication augmentation in cells, fold increase; in the data active = maximum fold increase above about 1.5; tested in PC3 cells
MT stabilize HCS: microtubule stabilizers in HeLa cells; HeLa tubulin immunostaining HCS, 24 h; share of cells brighter than vehicle mean+2SD; % tubulin-high responders, % at 10 µM; 200,000 tested, 0.83% active; AID 2205;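 active = plate Z-score above 3 for both tubulin-high and condensed-nucleus cell shares, with cell loss under 80%, at 10 µM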;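 note: anti alpha tubulin signal scored within the nucleus-defined area of each cell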
L major viab: Leishmania major promastigote growth inhibition. Leishmania major promastigotes, resazurin fluorescence viability. inhibition, % at 10 µM. 200,000 tested, 9% active; in the data active = inhibition above about 50%;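 note: promastigotes grown with compound for 44 hours at 28 °C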
bCat nuc transl: beta-catenin nuclear translocation modulation; nuclear translocation activity, % at 5 µM; AID 1665; 190,000 tested, 0.3% active; HeLa beta-catenin nuclear translocation, immunofluorescence imaging;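 active = nuclear translocation activity above 50% at 5 µM, with a well cell count of 50 or more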;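 note: per-cell ratio of nuclear to cytoplasmic median beta-catenin stain intensity; plate controls were DMSO negative control for no effect and GSK-3 inhibitor IX positive control for full effect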
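Assay system: human HeLa cells, native beta-catenin; doses: 5 µM primary, 0.02–20 µM confirmation; incubation: compound treatment 24 h, 37°C, 5% CO2; technique: fluorescence imaging of beta-catenin antibody stain plus DAPI; measure: % activation, nuclear-to-cytoplasmic median beta-catenin signal ratio per cell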
Dynein transport: blocks dynein driven cargo transport along microtubules. 3617.4 mouse cells, GR-EGFP nuclear translocation imaging; test concentration mostly 20 µM; stimulated with dexamethasone, 1 µM; active compounds read low. z-score, hits read low. 220,000 tested, 0.47% active;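 active = plate z-score of nuclear minus cytoplasmic receptor signal below a set negative limit, without overly bright fluorescence or cell loss, cut at about -3.5 in these data, passing the limit was not always enough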;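 note: z-score of nuclear minus cytoplasmic ring GR-EGFP intensity difference per well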
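Also added: dexamethasone, 1.0 µM final. Medium: tet-free, stripped-serum medium. Detection: fixed, Hoechst-stained cells imaged at 10x for EGFP. Read-out: nuclear-to-cytoplasmic GR-EGFP distribution per well. Times: induction 48 h, compound 1 h, agonist 30 min.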
* marks the source's active call; other numbers are inactive results; i = inactive; · = no result given.

SMILES	HSV replic up	MT stabilize HCS	L major viab	bCat nuc transl	Dynein transport
Cc1ccc(C(=O)N/C(=C/c2ccco2)C(=O)OCN2C(=O)c3ccccc3C2=O)cc1	i	1	61*	-1	-0.64
CC(C)C(c1nnnn1Cc1cccs1)N1CCN(c2ccccc2)CC1 (centres undefined)	i	2	1	-8	-0.88
NC(=S)Nc1cc2ccccc2c2ccccc12	i	4	-5	3	0.22
Cc1cccc(OCCOCCN2CCOCC2)c1C	i	5	88*	-3	-0.56
CC(=O)N(C)c1ccc(OCC(O)Cn2c(C)nc3ccccc32)cc1 (centres undefined)	i	3	-1	-1	0.99
O=C(CCCc1nc2ccccc2s1)N1CCN(c2ccccc2)CC1	i	3	-6	1	-0.71
COc1ccc(NC(=O)CSc2nc(C)c3c(c2C#N)CCCC3)cc1	i	2	-4	-2	-0.92
O=C(CSc1nc2c(cnn2-c2ccc(F)cc2)c(=O)[nH]1)N1N=C(c2cccs2)CC1c1ccc(F)cc1 (centres undefined)	i	4	51*	-1	-0.13
O=[N+]([O-])c1cc(-c2ncccn2)c([N+](=O)[O-])s1	i	3	5	0	-3.9*
Cc1ccc(CN2C(=O)[C@H]3Cc4c([nH]c5ccccc45)C(C)(C)N3C2=O)cc1	i	·	·	·	·
O=C(Nc1nc2ccc(SC(F)F)cc2s1)c1ccc2c(c1)S(=O)(=O)c1ccccc1C2=O	i	4	86*	·	-0.2
CCOC(=O)C1(Cc2ccccc2)CCN(C2Cc3ccccc3C2)CC1	i	2	83*	-2	-0.45
CCOc1ccc(C(=O)C(CN2CCOCC2)c2ccccc2)cc1 (centres undefined)	i	10	99*	3	-1.1
COc1ccccc1OCC(O)Cn1c(=N)n(CCN2CCCCC2)c2ccccc21 (centres undefined)	i	2	65*	·	1
C/C(=N\NC(=O)COc1ccc(C(C)(C)C)cc1)c1ccc(N2CCOCC2)cc1	i	1	74*	-3	-0.58
CCC(=O)Nc1cc(-c2nnc(OC)c3ccccc23)ccc1N1CCOCC1	i	2	-2	-3	-0.88
COc1cc(/C=C2/SC(=O)N(Cc3ccccc3)C2=O)ccc1OCc1ccncc1	i	3	92*	-2	-1.2
CCSc1ccccc1C(=O)NCc1cccnc1	i	2	-4	-1	-0.39
O=c1[nH]ncc(N/N=C\c2cccs2)c1Cl	i	6	-4	4	-0.89
O=C(Nc1ccccc1)Nc1ccccc1-n1ccnc1	i	2	80*	0	0.46
Clc1ccc(C(c2ccccc2)N2CCNCC2)cc1 (centres undefined)	i	2	46	·	-0.23
COc1ccc(-c2nnc(SC(C)C(=O)Nc3nccs3)n2-c2ccccc2)cc1OC (centres undefined)	i	4	54*	-3	-0.43
Cc1cccc(NC2=NC(C)(C)N=C(N)N2)c1	i	3	-3	1	-0.62
CCc1cccc(OCCOCCN2CCCC2)c1	i	3	97*	·	-0.82
COc1ccc(NC(=O)c2nc[nH]c2C(=O)N[C@@H](C)c2ccccc2)cc1	i	·	·	0	-0.27
SMILES	HSV replic up	MT stabilize HCS	L major viab	bCat nuc transl	Dynein transport
CC1=CC(=O)C(C(C)C)=C/C1=N/OC(=O)c1cccc([N+](=O)[O-])c1	i	1	100*	·	-0.76
CCN(CC)S(=O)(=O)c1cccc(C(=O)N/N=C/c2ccc(OC)c(O)c2)c1	i	7	5	-1	1.5
CCCCn1c(=N)n(CC(O)COc2ccccc2)c2ccccc21 (centres undefined)	i	5	55*	-4	0.23
CCOc1cccc(/C=N/Nc2ccc(S(=O)(=O)N(CC)CC)cn2)c1O	i	4	82*	2	0.95
NC(=O)c1ccsc1NC(=O)c1ccc(S(=O)(=O)N2CCCC2)cc1	i	2	56*	1	-1.5
CC(=O)NCCC(=O)Nc1cccc(S(=O)(=O)N(C)c2ccccc2)c1	i	2	-2	-2	-0.28
Cc1nn(Cc2cccc(C(=O)NC34CC5CC(CC(C5)C3)C4)c2)c(C)c1Br	i	2	54*	1	0.37
Cc1cc(N/N=C/c2ccccc2O)nc(-c2ccccc2O)n1	i	2	53*	0	0.63
O=S(=O)(c1ccc(Cl)cc1)n1ccc(-c2cccc(OCc3c(F)cccc3Cl)c2)n1	i	2	13	·	-0.39
CCOC(=O)C1=C(C)OC(N)=C(C#N)C1c1cc2cc(C)ccc2nc1N1CCCCC1 (centres undefined)	·	4	13	-1	-1.5
CCC(=O)N(CCC(c1ccco1)c1ccccc1OC)Cc1cccs1 (centres undefined)	i	3	13	·	-1.7
COc1ccc2cc(CN(CC3CCCO3)C(=S)Nc3ccccc3)c(=O)[nH]c2c1 (centres undefined)	i	27*	26	43	-0.52
O=C(/C=C/c1cccc(OCc2ccccc2)c1)c1cccnc1	i	5	100*	2	0.85
CCC(=O)N1CCc2cc(Br)cc(S(=O)(=O)NCCN3CCCCC3CC)c21 (centres undefined)	i	4	12	-2	-0.18
COc1ccc(C(=O)CSc2nc(N)nc(SC)c2C#N)cc1	i	2	-1	2	0.13
COCCn1c(=O)[nH]c(=O)c2c1nc(-c1cc(Br)c3c(c1)OCO3)n2Cc1ccccc1	i	6	13	0	-0.48
Cc1ccc(Nc2nc(NCCCN3CCOCC3)nc(N)c2[N+](=O)[O-])cc1C	i	4	52*	0	-1.1
Cc1ccc(C(=O)N/N=C/c2ccc([N+](=O)[O-])s2)cc1	i	4	99*	3	-1.5
CCCn1ncc(CN2CCN(CCc3ccccc3)C(CCO)C2)c1C (centres undefined)	i	1	60*	0	-0.024
CCCCn1c2c(c(=N)c3ccccc31)CCC2	i	·	·	2	0.77
CCOC(=O)c1c(NC(=O)C[n+]2ccc(Cc3ccccc3)cc2)sc(C)c1C	i	2	53*	-2	-0.83
COc1ccc(Oc2coc3cc(OCC(=O)N4CCCCC4)ccc3c2=O)cc1	i	3	38	1	-0.29
Cc1cccc(C)c1NC(=O)CCCN1CC(C)OC(C)C1 (centres undefined)	i	2	66*	·	-0.57
CCCNC(=O)COC(=O)c1ccccc1OCC(=O)Nc1ccc(Br)cc1	i	4	-3	-3	-0.2
Cc1ccc(C)n1-c1ccc(C(=O)NC2CCN(Cc3ccccc3)CC2)cc1	i	2	81*	·	-0.75
CCCC(=O)C1=C(O)C(C(=O)OC)C(C)(C)CC1=Nc1ccc(N)cc1 (centres undefined)	i	3	6	3	-0.61
CC(C)n1cc(/C=N\NC(=O)c2cc3c(ccc4ccccc43)o2)c2ccccc21	i	8	97*	-2	-0.22
COC(=O)c1ccccc1NC(=O)Cn1c(=O)oc2ccc(Cl)cc21	i	2	-1	·	1.6
COc1ccc(CN2CCN(Cc3ccc(C)cc3)C(CCO)C2)cc1OC (centres undefined)	i	6	5	-3	0.53

Source: PubChem BioAssay
